Screens (PubChem BioAssay)
An excerpt weighted towards active compounds, which were near 2.1% of everything screened.
CXCR6 inh = CXCR6 (human) receptor inhibition; O00574; CHO-K1 PathHunter CXCR6 beta-arrestin, luminescence; inhibition, % at 20 µM; 360,000 compounds, 0.36% hits; AID 602244; in the data active means inhibition above about 34%, passing the limit was not always enough;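 further: antagonist mode with CXCL16 agonist at 10 nM final; 0% = 10 nM CXCL16 with DMSO and 100% = unstimulated wells without agonist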
Target sequence (O00574 whole entry, looked up): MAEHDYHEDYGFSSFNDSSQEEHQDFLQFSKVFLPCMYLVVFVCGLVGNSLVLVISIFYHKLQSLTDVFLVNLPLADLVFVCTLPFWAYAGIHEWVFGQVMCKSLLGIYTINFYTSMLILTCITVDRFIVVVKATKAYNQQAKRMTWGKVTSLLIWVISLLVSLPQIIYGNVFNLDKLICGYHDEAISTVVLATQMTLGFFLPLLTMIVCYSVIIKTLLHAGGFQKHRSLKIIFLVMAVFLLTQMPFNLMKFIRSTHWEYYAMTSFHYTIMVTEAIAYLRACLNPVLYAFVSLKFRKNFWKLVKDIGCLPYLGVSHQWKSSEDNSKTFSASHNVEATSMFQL
EBI2 block = antagonists of human EBI2 receptor; EBI2 beta-arrestin recruitment, luminescence, 7a,25-OHC stimulated; inhibition, % at 5 µM; P32249; 360,000 compounds, 0.81% hits; in the data active means inhibition above about 38%;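 further: enzyme fragment complementation signal reports receptor beta-arrestin coupling in cells; 0% = agonist plus DMSO wells and 100% = wells without agonist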
m5-HT2A agonist = agonists of mouse serotonin 5-HT2A receptor (HTR2A) | CHO-K1 mHTR2A beta-arrestin complementation, luminescence; percent of 30 µM serotonin response | activation, % at 7.6 µM | 360,000 compounds, 0.66% hits | AID 624169;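 active means activation above a run cutoff, the mean activation of all tested compounds plus 3 SD, cut at about 14% in these data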;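 further: 0% = plate median of compound wells and 100% = 30 µM serotonin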
CCR6 antagonist = blocks CCL20-driven beta-arrestin recruitment at human CCR6; P51684; CHO-K1 CCR6 PathHunter beta-arrestin, luminescence, CCL20-stimulated; inhibition, % at 20 µM; 340,000 compounds, 0.49% hits; AID 493098;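 active means compounds whose inhibition of the agonist-driven luminescence signal at 20 µM reaches about 50%, limit read from the data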;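 further: cells stimulated with CCL20 at 14 nM final; plate controls were DMSO with CCL20 for no effect and DMSO without agonist for full effect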
Target sequence (P51684 whole entry, looked up): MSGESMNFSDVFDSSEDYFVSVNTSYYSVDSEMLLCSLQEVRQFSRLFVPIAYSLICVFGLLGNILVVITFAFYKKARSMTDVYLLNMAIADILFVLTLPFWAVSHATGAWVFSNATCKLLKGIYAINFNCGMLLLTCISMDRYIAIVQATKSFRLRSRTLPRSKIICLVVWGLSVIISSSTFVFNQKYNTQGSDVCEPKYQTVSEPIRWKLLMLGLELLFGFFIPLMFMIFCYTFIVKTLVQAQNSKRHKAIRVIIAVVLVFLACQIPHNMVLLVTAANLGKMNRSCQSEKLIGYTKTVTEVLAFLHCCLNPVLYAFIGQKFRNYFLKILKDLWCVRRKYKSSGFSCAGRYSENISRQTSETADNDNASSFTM
APJ antagonist = blocks the human apelin receptor APJ | inhibition, % at 20 µM | 330,000 compounds, 0.32% hits | CHO-K1 APJ beta-arrestin complementation, luminescence | P35414;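 active means inhibition above about 40% at 20 µM, limit read from the data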;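 further: cells challenged with 10 nM apelin-13 agonist together with compound; plate controls were apelin-13 plus DMSO wells for no effect and DMSO wells lacking apelin-13 for full effect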
APJ ag = agonists of human APJ apelin receptor. 330,000 compounds, 0.11% hits. CHO-K1 APJ PathHunter beta-arrestin, luminescence; 0% DMSO wells, 100% apelin. activation, % at 20 µM;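 active means activation more than six SD over the plate average, tested at 20 µM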;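 further: 0% = DMSO alone and 100% = apelin-13 at 10 nM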
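Assay system: CHO-K1 APJ beta-arrestin complementation cell line / Compound: single test compound dose, 20 µM final, 1% DMSO / Times: overnight seeding, 90 min compound at 25 °C, 1 h detection / Technique: beta-gal luminescence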
EBI2 conf = confirmation of human EBI2 receptor antagonists; shares compounds with EBI2 block; EBI2 beta-arrestin luminescence, 7a,25-OHC antagonism; inhibition, % at 5 µM; 2,400 compounds, 29% hits; AID 651997;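 active means inhibition of at least 50%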
EBI2 agonist = EBI2 agonism counter-screen; 2,400 tested, under 10 active; shares compounds with EBI2 block; EBI2-expressing cells, agonist mode, luminescence, 60 min; 0% vehicle, 100% 7α,25-dihydroxycholesterol control; activation, % at 5 µM;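 active means activation of at least 50%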
bGal cs = counter-screen for EBI2 antagonists: E. coli beta-galactosidase inhibition. 2,400 compounds, 1% hits. shares compounds with EBI2 block. inhibition, % at 5 µM. purified beta-galactosidase, luminescent Galacton Star, 15 min;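 active means replicate-average signal at least 3 plate SD below neutral wells, shown as high inhibition, flagging enzyme-inhibiting false positives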;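 further: 0% = DMSO wells with enzyme and 100% = wells lacking enzyme; higher means stronger loss of beta-gal luminescence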
Numbers without * were called inactive.

How did CC(=O)c1ccc(OCc2cc(C(=O)N(C)Cc3nc4c(C)cccc4[nH]3)no2)cc1 do in these assays?
CXCR6 inh: 4.2; EBI2 block: -0.8; m5-HT2A agonist: -4.8; CCR6 antagonist: 3.6; APJ antagonist: 7.6; APJ ag: -2.4

How did CCS(=O)(=O)N1CCN(C(=O)COc2ccc(-c3ccccc3)cc2)CC1 do in these assays?
CXCR6 inh: -3.7; EBI2 block: 19.8; m5-HT2A agonist: -4.0; CCR6 antagonist: -5.9; APJ antagonist: -3.8; APJ ag: -4.3

Results for CCOc1ccccc1-c1nc2c([nH]1)c(=O)n(C)c(=O)n2C ?
CXCR6 inh: -3.0; EBI2 block: -1.8; m5-HT2A agonist: 0.6; CCR6 antagonist: -17.1; APJ antagonist: -5.5; APJ ag: -1.1

How did C=CCN1C(=O)/C(=C/c2ccccc2)S/C1=N/c1nccs1 do in these assays?
CXCR6 inh: 3.4; EBI2 block: 57.1*; m5-HT2A agonist: 4.3; CCR6 antagonist: 16.5; APJ antagonist: -12.7; APJ ag: -1.6; EBI2 conf: 46.5; EBI2 agonist: 2.6; bGal cs: 4.3

How did Cc1cccc(NCc2ccc(O)c3ncccc23)c1C do in these assays?
CXCR6 inh: -0.5; EBI2 block: -7.7; m5-HT2A agonist: -0.7; CCR6 antagonist: 0.9; APJ antagonist: -1.5; APJ ag: -4.1

How did Cc1nn(CC(=O)N(C)Cc2ccc(F)cc2)c(C)c1[N+](=O)[O-] do in these assays?
CXCR6 inh: -10.9; EBI2 block: -3.0; m5-HT2A agonist: 2.5; CCR6 antagonist: 17.1; APJ antagonist: 9.1; APJ ag: -1.9

How did COc1cccc(C(=O)NC(=S)Nc2ccc([N+](=O)[O-])cc2C)c1 do in these assays?
CXCR6 inh: 16.1; EBI2 block: 2.5; m5-HT2A agonist: -2.5; CCR6 antagonist: 48.6; APJ antagonist: 38.7; APJ ag: -6.3

How did O=C(c1cc2ccccc2oc1=O)N1CCN(S(=O)(=O)c2ccccc2)CC1 do in these assays?
CXCR6 inh: -0.2; EBI2 block: -0.2; m5-HT2A agonist: 2.3; CCR6 antagonist: -2.9; APJ antagonist: -22.1; APJ ag: -2.4

How did CCc1ccc(/C=C/C(=O)c2ccc(S(=O)(=O)N(C)C)cc2)cc1 do in these assays?
CXCR6 inh: -2.0; EBI2 block: 85.8*; m5-HT2A agonist: -1.1; CCR6 antagonist: 4.8; APJ antagonist: 2.0; APJ ag: 3.0; EBI2 conf: 59.9*; EBI2 agonist: 0.1; bGal cs: -18.8

Results for O=C(COc1ccc(Cl)cc1)N1CCN(C(=O)c2ccccc2F)CC1 ?
CXCR6 inh: 6.1; EBI2 block: 81.6*; m5-HT2A agonist: -1.6; CCR6 antagonist: 7.5; APJ antagonist: -5.9; APJ ag: -3.2; EBI2 conf: 49.9; EBI2 agonist: 1.7; bGal cs: 6.1

How did O=C(CN1C(=O)c2ccccc2C1=O)Nc1cc([N+](=O)[O-])ccc1O do in these assays?
CXCR6 inh: 15.4; EBI2 block: 1.3; m5-HT2A agonist: -1.1; CCR6 antagonist: 20.8; APJ antagonist: 22.2; APJ ag: -3.9

Results for O=C(NCc1ccc(F)cc1)C1CCN(S(=O)(=O)c2ccc(Cl)cc2)CC1 ?
CXCR6 inh: -7.7; EBI2 block: 3.0; m5-HT2A agonist: -7.5; CCR6 antagonist: 7.9; APJ antagonist: 1.1; APJ ag: -1.3

What do the screens show for `CCC(=O)c1ccc(OCC(O)CN2CCN(C(c3ccccc3)c3ccccc3)CC2)cc1` (centres undefined)?
CXCR6 inh: 10.6; EBI2 block: 74.8*; m5-HT2A agonist: -6.1; CCR6 antagonist: 0.3; APJ antagonist: 15.9; APJ ag: -1.6; EBI2 conf: 46.3; EBI2 agonist: 3.2; bGal cs: 3.2

What do the screens show for `C/C(=N\NC(=O)c1cccc(N/N=C(\C)c2ccco2)c1)c1ccco1`?
CXCR6 inh: -0.6; EBI2 block: -16.1; m5-HT2A agonist: -2.1; CCR6 antagonist: 20.1

How did O=C(c1ccccc1)N1CCN(C(=O)c2cc3ccccc3o2)CC1 do in these assays?
CXCR6 inh: 0.1; EBI2 block: 70.2*; m5-HT2A agonist: -0.9; CCR6 antagonist: 4.0; APJ antagonist: -0.5; APJ ag: -5.4; EBI2 conf: 55.3*; EBI2 agonist: 1.5; bGal cs: 8.7

How did CC1=C(C(=O)N2CCOCC2)CC(CC(=O)NCc2cccc3ccccc23)C(=O)N1CCCN1CCCC1=O (centres undefined) do in these assays?
CXCR6 inh: 0.8; EBI2 block: -9.0; m5-HT2A agonist: 2.5

How did COc1ccc(N2CCN(C(=O)c3cc4c(s3)-c3ccccc3OC4)CC2)cc1 do in these assays?
CXCR6 inh: -9.5; EBI2 block: 80.0*; m5-HT2A agonist: 1.1; CCR6 antagonist: 12.7; APJ antagonist: 7.5; APJ ag: -3.3; EBI2 conf: 67.1*; EBI2 agonist: -0.5; bGal cs: -8.1

What do the screens show for `Clc1ccc(/C=C\c2nccc3c2[nH]c2ccccc23)cc1`?
CXCR6 inh: -11.7; EBI2 block: 64.8*; m5-HT2A agonist: 2.1; CCR6 antagonist: -5.2; EBI2 conf: 45.4; EBI2 agonist: 1.4; bGal cs: 0.4

How did O=C(NCc1ccccc1)c1ccc(C2SCC(=O)N2Cc2ccccc2)cc1 (centres undefined) do in these assays?
CXCR6 inh: 9.0; EBI2 block: 41.3*; m5-HT2A agonist: -4.4; CCR6 antagonist: 11.3; APJ antagonist: 8.2; APJ ag: -2.0; EBI2 conf: 36.2; EBI2 agonist: -1.5; bGal cs: -9.4

What do the screens show for `CCOC(=O)c1cc(-c2ccccc2)sc1N`?
CXCR6 inh: 1.4; EBI2 block: 45.6*; m5-HT2A agonist: -2.9; CCR6 antagonist: 8.0; APJ antagonist: 5.9; APJ ag: -9.2; EBI2 conf: 58.8*; EBI2 agonist: 2.8; bGal cs: -1.4

What do the screens show for `Brc1cccc(Nc2nc(-c3cccnc3)cs2)c1`?
CXCR6 inh: -11.6; EBI2 block: 42.4*; m5-HT2A agonist: -0.3; CCR6 antagonist: -7.5; APJ antagonist: -23.5; APJ ag: -1.7; EBI2 conf: 45.0; EBI2 agonist: 1.8; bGal cs: 1.6
